Compound activity (PubChem)
NF-kB neuron act: compounds increasing NF-kB expression in human neuronal cells. hit rate 1.6% among 190,000. fold change at 12.5 µM. NF-kB reporter expression; stronger effect = higher value; in the data active means fold change above about 3.3
STAT1 activator: increases IFN-gamma driven STAT1 reporter signal; AID 932; NIH 3T3 STAT1-luciferase reporter, luminescence; 100% = IFN-gamma alone, no compound; hit rate 2.6% among 200,000; activation (% of control), % at 5.5 µM;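 active means activation above the screen-wide mean activation plus 3 SD, cut at about 130% in these data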;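 further: raw ratio to IFN-gamma control signal so 100% means no change and 0% no light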
STAT3 blocker: inhibitors of IL-6 induced STAT3 signaling. U3A cells, IL-6 STAT3-luciferase reporter, luminescence; host cell line lacks STAT1. hit rate 0.89% among 190,000. inhibition, % at 5.5 µM;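 active means inhibition above the mean inhibition across all screened compounds plus 3 SD, cut at about 44% in these data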;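 further: 0% = DMSO only wells and 100% = 100 µM nifuroxazide control wells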
STAT1 inh: inhibitors of IFN-gamma induced STAT1 signaling. NIH 3T3 STAT1-luciferase reporter, luminescence. inhibition, % at 5.5 µM. hit rate 0.35% among 200,000. AID 920;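 active means inhibition above a set limit, the mean inhibition across all tested compounds plus 3 SD, cut at about 34% in these data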;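 further: 0% = IFN-gamma with DMSO and 100% = IFN-gamma with 300 µM nifuroxazide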
STAT3 activator: activators of IL-6 induced STAT3 signaling; U3A cells, IL-6 STAT3-luciferase reporter, luminescence; 100% = signal with IL-6 EC80 alone; hit rate 0.91% among 190,000; activation (% of control), % at 5.6 µM; AID 871;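 active means activation above the screen-wide mean of compound activation plus 3 SD, cut at about 130% in these data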;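 further: 0% = background luminescence of wells with medium and substrate only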
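Material: human STAT1-deficient U3A cells with stable STAT3-luciferase reporter / Probe or stimulus: IL-6 stimulus at 33 ng/mL final / Schedule: 1 h compound pre-exposure, 6 h IL-6 stimulation, 37 °C / Technique: luminescence / Read-out basis: percent of IL-6-only median luminescence / Control set: IL-6-only high control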
APP 5'UTR act: activates APP 5'UTR luciferase reporter; SH-SY5Y APP 5'UTR luciferase reporter, luminescence; zero percent = DMSO vehicle wells; activation, % at 2 µM; hit rate 1% among 190,000; AID 1276;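 active means activation above a set limit, based on mean plus 3 SD of controls, cut at about 140% in these data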
Numbers without * were called inactive. Hits are enriched below; roughly 4.9% of the tested compounds scored in any of these assays.

SMILES	NF-kB neuron act	STAT1 activator	STAT3 blocker	STAT1 inh	STAT3 activator	APP 5'UTR act
Clc1ccc(-n2ncc3c(NCc4ccco4)ncnc32)cc1	2.68	149.9*	12.6	-54.6	95.5	127.9
O=C(CCc1ccccc1)Nc1ccc2c(c1)OCCO2	4.54*	145.4*	1.4	-49.8	102.5	132.1
Cc1cccc(Oc2ccc(NC(=O)c3ccccc3C(=O)O)cc2)c1C	0.91	92.7	0.2	7.9	99.7	5.8
CC(=O)OCC(=O)[C@@]1(O)CC[C@H]2[C@@H]3CCC4=CC(=O)CC[C@]4(C)[C@H]3[C@@H](O)C[C@@]21C	0.5	117.0	8.5	-18.7	94.5	59.0
CNS(=O)(=O)c1ccc2nc(NC(=O)/C=C/c3ccco3)sc2c1	1.12	130.6*	20.1	-33.3	86.5	28.7
CCOC(=O)Nc1nc(-c2ccccc2)c(C(=O)c2ccccc2)s1	3.59*	101.8	-10.6	-2.0	107.3	-94.4
CCOC(=O)C1(Cc2cccc(OC)c2)CCN(Cc2ccc(C)s2)CC1	0.83	82.3	10.5	18.1	95.2	3.0
COC(=O)c1ccc2nc(NC(=O)C3CCCCC3)sc2c1	1.57	124.1	-2.1	-26.1	107.0	141.1*
CCCCC(=O)/C=C/n1c(=S)oc2ccccc21	0.93	107.3	-9.5	-8.2	108.4	-2.4
O=C(NC1=NCCS1)c1cccc(OC(F)F)c1	4.09*	140.2*	-1.7	-40.5	105.9	150.2*
CSc1cccc(NC(=O)/C=C/c2ccc(Cl)cc2)c1	1.78	111.2	19.0	-12.2	89.2	19.7
CCCC(=O)N1CCN(c2ccc(NC(=O)c3cc4ccccc4o3)cc2)CC1	0.29	100.2	29.6	-0.3	78.1	-6.6
CCOC(=O)C1(Cc2ccccc2)CCN(Cc2cc(OC)c3c(c2)OCO3)CC1	0.89	99.0	-4.3	-0.6	107.7	23.0
O=C(Nc1ccc(Cn2cccn2)cc1)c1ccc(COc2ccc(Br)cc2)cc1	1.07	98.4	11.5	1.8	90.7	-2.0
CCCN(CCC)c1cc(Cl)nc(N)n1	1.13	100.2	3.4	-0.3	101.2	15.5
c1cncc(Nc2nc(-c3cccs3)cs2)c1	2.4	131.5*	-48.1	-44.1	141.4*	7.1
c1ccc2c(-c3cn4ccccc4n3)c[nH]c2c1	3.4*	150.0*	-16.7	-50.6	119.0	149.3*
O=C(NCC1CCCO1)c1ccc(NS(=O)(=O)c2ccccc2)cc1 (configuration not stated)	1.33	99.2	4.9	-0.7	99.5	-3.3
Cc1cc(/C=C\c2ccccc2)nc2ccccc12	1.27	143.0*	-32.4	-48.8	129.7	130.1
Cc1sc(NC(=O)Nc2ccccc2)c(C(N)=O)c1C	2.9	139.1*	-7.9	-43.7	111.4	66.2
Oc1oc(-c2ccccc2)nc1/C=N/c1ccccn1	1.87	128.7*	3.4	-31.0	102.0	72.6
COc1ccc(Oc2nccc(-c3ccccc3)c2C#N)cc1	2.06	129.1*	18.5	-31.6	87.3	56.4
COC(=O)c1ccccc1OCCCOc1ccc(C=O)cc1OC	1.24	134.3*	-37.6	-37.6	130.3	90.7
CNc1nc(-c2ccc3c(c2)CCN3C(=O)c2ccccc2C)cs1	3.79*	145.4*	-1.6	-47.6	103.4	193.2*
CC(=O)Nc1ccccc1OCC(=O)NCCc1ccc(Cl)cc1Cl	0.95	90.3	4.0	10.7	96.0	1.0
SMILES	NF-kB neuron act	STAT1 activator	STAT3 blocker	STAT1 inh	STAT3 activator	APP 5'UTR act
C/C(N)=C(/C#N)C(=O)COC(=O)c1cc(-c2ccc(Br)cc2)nc2ccccc12	3.65*	97.9	26.7	2.4	78.9	-7.0
O=C(c1cccs1)N(c1ccc(Br)cc1)C1C=CS(=O)(=O)C1 (configuration not stated)	1.09	91.7	2.5	7.9	99.2	-3.0
Fc1cc(F)c2nc(N3CCCC3)sc2c1	1.35	131.3*	9.6	-35.2	94.9	65.5
CCc1ccc(N2C(=O)Nc3ccccc3C2(O)C(=O)N2CCN(c3ccccn3)CC2)cc1 (configuration not stated)	1.34	114.5	5.0	-15.9	102.3	15.0
CC1(C)C2CCC(C2)C1(C)NC(=O)CNCC1CCCCC1 (configuration not stated)	1.12	97.1	-3.2	4.8	107.2	3.8
C=CCSc1n[nH]c(-c2ccc(OCCC)cc2)n1	3.84*	149.8*	3.9	-50.8	98.6	103.4
CC(=O)Nc1ccc(-c2ccnc(-c3ccc(NC(C)=O)cc3)n2)cc1	0.88	97.5	21.0	1.1	85.4	-17.7
c1ccc2c(c1)oc1c(NCC3CCCO3)ncnc12 (configuration not stated)	1.25	112.4	-6.9	-13.6	110.2	24.8
